An excerpt weighted towards active compounds, which were near 2% of everything screened.
HSP90 inh: blocks HSP90-mediated luciferase refolding in reticulocyte lysate; Rabbit reticulocyte lysate, luciferase refolding luminescence, 3 h; inhibition, % at 5.6 µM; 290,000 compounds, 0.91% hits; AID 1789;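 active = inhibition above the screen-wide mean plus 3 SD, computed separately per campaign, cut at about 16% in these data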;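 also: 0% = DMSO wells and 100% = 60 µM geldanamycin wells; inhibitors lower the luminescence because luciferase stays unfolded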
PPC-1+TRAIL kill: kills PPC-1 cancer cells in the presence of TRAIL. 220,000 compounds, 0.41% hits. PPC-1 cells + TRAIL, ATPLite viability luminescence. cell killing (% activity), % at 4 µM or 5 µM. AID 1443;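 active = cell killing above 50% in the first pass at 4 µM, then a duplicate retest at 5 µM averaging 50% or more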;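 also: plate controls were cells with TRAIL plus DMSO for no effect and medium-only wells lacking cells for full effect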
FLuc inhib CS: inhibits firefly luciferase, flagging false hits in luciferase inhibition screens | AID 1006 | 200,000 compounds, 1.5% hits | inhibition, % at 10 µM | ATPLite firefly luciferase biochemical luminescence, 10 min;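 active = inhibition above about 50% when tested at 10 µM, limit read from the data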
Target sequence (P08659 whole entry, looked up): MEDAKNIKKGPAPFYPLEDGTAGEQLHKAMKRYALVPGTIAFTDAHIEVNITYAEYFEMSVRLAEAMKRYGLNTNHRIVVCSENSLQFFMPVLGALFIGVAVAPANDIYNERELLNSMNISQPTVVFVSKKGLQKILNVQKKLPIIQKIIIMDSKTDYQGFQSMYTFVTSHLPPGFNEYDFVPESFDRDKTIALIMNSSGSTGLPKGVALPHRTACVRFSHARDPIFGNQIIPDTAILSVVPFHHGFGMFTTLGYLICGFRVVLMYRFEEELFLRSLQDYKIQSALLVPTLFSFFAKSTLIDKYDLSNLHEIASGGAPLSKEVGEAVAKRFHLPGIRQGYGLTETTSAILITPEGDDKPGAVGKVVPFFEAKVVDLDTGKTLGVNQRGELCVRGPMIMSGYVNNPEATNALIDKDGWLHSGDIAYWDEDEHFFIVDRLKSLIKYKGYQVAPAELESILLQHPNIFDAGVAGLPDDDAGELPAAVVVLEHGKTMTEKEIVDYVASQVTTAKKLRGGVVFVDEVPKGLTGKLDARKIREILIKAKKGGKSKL
TRAIL sens C8: caspase-8 TRAIL sensitization | inhibition (viability loss, TRAIL sensitization), % at 10 µM | NB7+C8 cells + TRAIL, ATPlite viability luminescence | AID 624354 | 360,000 compounds, 1% hits;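 active = compounds causing at least 50% loss of cell viability in the single-dose screen, relative to plate controls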
FLuc stim CS: affects firefly luciferase, flagging false hits in luciferase stimulation screens; activation factor at 10 µM; 200,000 tested, under 10 active; P08659; ATPlite luciferase biochemical, luminescence, 10 min; 0 = ATP-free wells, 1 = DMSO control; AID 1027;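 active = luciferase activation factor, scaled between plate controls, of at least 2 with compound at 10 µM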
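test system = cell-free luciferase reagent | medium = PBS as buffer for the ATP substrate | dosing = test compounds dosed from 2 mM stocks in 100% DMSO | incubation = 10 min at ambient temperature | detection = luminescence measurement of luciferase light output | benchmarks = low control with PBS replacing ATP, high control enzyme plus ATP without compound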
* marks the source's active call; other numbers are inactive results; · = no result given.

SMILES	HSP90 inh	PPC-1+TRAIL kill	FLuc inhib CS	TRAIL sens C8	FLuc stim CS
COn1c(SCc2cccc(Cl)c2)nc2ccccc2c1=O	-3.7	10.8	-6.4	55.8*	1.1
CC1CCN(C(=S)Nc2ccc(SC(F)F)cc2)CC1	-0.9	45.1	65.8*	35.8	0.3
O=C(O)/C=C\C(=O)NNC(=O)c1cc(-c2ccccc2)n[nH]1	-1.2	-9.4	·	6.8	·
Cc1cc(NCCCCCCCNc2cc(C)nc3cc([N+](=O)[O-])ccc23)c2ccc([N+](=O)[O-])cc2n1	·	·	·	57.6*	·
COC(=O)C(c1ccccc1)C(C(=O)OC)c1ccccc1 (stereo not drawn)	1.5	·	·	6.9	·
O=C(NC1CCCCC1)C(CCc1ccccc1)N1CCc2ccccc2C1 (stereo not drawn)	·	·	·	-2.9	·
COc1ccc(C(=O)c2no[n+]([O-])c2C(=O)c2ccc(OC)cc2)cc1	4.9	19.4	-7.8	93.4*	1.1
CCc1ccc(NC(=O)CCc2nnc3ccc(N4CCCC4)nn23)cc1	-3.3	·	·	-5.4	·
CN(C)CC(O)c1ccc(C=Cc2ccc(Cl)cc2)cc1 (stereo not drawn)	·	·	·	89.0*	·
Cc1ccc(S(=O)(=O)N2CCOCC2)cc1NC(=O)Cn1c(=O)ccn(Cc2ccccc2)c1=O	·	·	·	5.6	·
Cc1ccc(S(=O)(=O)NC(C)C(=O)OCC(=O)N(C)c2ccccc2)cc1 (stereo not drawn)	·	·	·	-1.4	·
O=C(N/N=C/c1cccs1)c1n[nH]c2c1CCC2	9.3	24.8	69.7*	37.2	0.3
CCCc1cc(N2CCOCC2)n2ncc(-c3ccccc3)c2n1	16.6*	·	·	11.0	·
O=C(Nc1ccc(-c2nc3ccc(NC(=O)c4cccs4)cc3[nH]2)cc1)c1cccs1	2.9	-8.6	-6.8	31.5	1.1
O=C(Nc1ccc(-c2cn3ccccc3n2)cc1)c1cccs1	-1.2	45.9	73.1*	51.9*	0.3
CC1CCCCN1CCCNC(=O)c1cc(Br)c(Br)[nH]1 (stereo not drawn)	-1.3	0.2	-6.8	-10.1	1.1
O=C(/C=C/c1ccc(Cl)cc1Cl)Nc1cccc(S(=O)(=O)NC2=NCCCCC2)c1	-3.6	17.5	55.3*	25.1	0.4
Cc1cccc(CCNC(=O)C2CC(O)CN2C(=O)Nc2ccccc2)c1 (stereo not drawn)	·	·	·	-3.8	·
COCCOCCn1c(/C=C/c2ccccc2)nc2ccccc21	0.6	47.8	83.5*	52.5*	0.2
CSc1ccc(NC(=O)C2(C)CCN2C(=O)c2sccc2C)cc1 (stereo not drawn)	·	·	·	4.9	·
COc1nc(C)ccc1-c1noc(-c2ccccn2)n1	11.8	31.3	68.7*	46.8	0.3
O=C(O)CC1c2ccccc2C=Cc2ccccc21	·	·	·	-3.1	·
Nc1c(-c2ccccc2)cnn1-c1ccccc1	-0.5	·	·	54.0*	·
CN(C)S(=O)(=O)Oc1cccc(C(=O)Nc2ccc([N+](=O)[O-])cc2)c1	-1.6	24.9	7.0	29.1	0.9
CCC/C=C/c1ccc(CN2C(CC(C)C)C(=O)N(Cc3cn(CC4CCCCC4)nn3)CCS2(=O)=O)cc1 (stereo not drawn)	·	·	·	7.0	·
SMILES	HSP90 inh	PPC-1+TRAIL kill	FLuc inhib CS	TRAIL sens C8	FLuc stim CS
CSc1ccc(C2NC(=O)c3ccccc3N2)cc1 (stereo not drawn)	·	·	·	50.7*	·
O=C(CCc1ccccc1)N/N=C/c1cc(Br)ccc1O	1.3	15.5	-3.2	54.7*	1
CCCN1C[C@@H](C)[C@@H](OC)CN(C)C(=O)c2ccc(NC(=O)c3cccc(F)c3)cc2OC[C@H]1C	·	·	·	-9.2	·
N/C(=N/OC(=O)c1cccc([N+](=O)[O-])c1)c1cccc([N+](=O)[O-])c1	-0.2	35.7	-0.7	-16.6	1
COc1ccc(CCNC(=O)C2CCN(Cc3nc(-c4cccc(Cl)c4)oc3C)CC2)cc1OC	-4.5	18.5	-7.5	54.4*	1.1
Cc1occc1C(=O)O/N=C(\N)c1ccc(Cl)cc1	-6.9	24.5	·	87.0*	·
Cn1nc(C(=O)Nc2ccc3c(c2)OCCO3)cc1C(=O)O	-0.2	30.1	64.8*	47.0	0.4
COc1ccc(C(c2c(C)n(C)n(-c3ccccc3)c2=O)c2c(C)n(C)n(-c3ccccc3)c2=O)cc1OC	1.5	·	·	6.1	·
Fc1cccc2sc(Nc3nnc(-c4ccco4)o3)nc12	7.0	21.5	67.8*	40.6	0.3
NC(=O)N/N=C/c1ccc(-c2cccc(C(F)(F)F)c2)o1	3.3	1.6	-1.8	-9.4	1
COC(=O)c1c(NC(=O)COc2ccc(Cl)cc2)sc2c1CC(C)(C)NC2(C)C	6.5	·	·	73.3*	·
COC(=O)[C@@H]1CCCN1C(=O)CCc1nnc(CCC2CCCCC2)o1	0.6	15.1	-0.5	14.7	1
O=C(CN1CCN(c2ccc(F)cc2)CC1)N1N=CCC1c1ccccc1 (stereo not drawn)	2.8	24.2	-3.7	5.9	1
CC(C)c1ccc(/C=C2\SC(=O)N(CC(=O)NC3C=CS(=O)(=O)C3)C2=O)cc1 (stereo not drawn)	-5.9	·	·	53.9*	·
CCOC(=O)C1=CCN(S(=O)(=O)c2ccccc2F)C1c1ccc(Cl)cc1 (stereo not drawn)	·	·	·	5.7	·
NC(Cc1ccc(C(F)(F)F)cc1)c1csc(Nc2nncc3ccccc23)n1 (stereo not drawn)	·	·	·	69.3*	·
COc1ccc(/C=C2/SC(=O)N(CCC(=O)Nc3ccccc3C(=O)O)C2=S)cc1	2.8	·	·	-0.8	·
O=C(O)COn1c(-c2ccccc2)nc2ccc(Cl)cc21	-1.5	48.7	68.5*	5.1	0.3
CCCc1cc(=O)[nH]c(SCC(=O)Nc2sc(C(N)=O)c(C)c2C(=O)OCCOC)n1	·	·	·	85.2*	·
CSCCC(C(=O)OC1CCOC1=O)N1C(=O)c2ccccc2C1=O (stereo not drawn)	-1.0	-3.0	-2.6	-0.8	1
N/C(=N\OC(=O)c1cccc([N+](=O)[O-])c1)c1ccccn1	-1.6	21.3	66.7*	16.5	0.3
CC(C)(C)c1ccc(-c2nc3[nH]c(=O)cc(NC(=O)c4ccco4)n3n2)cc1	-5.9	·	·	62.4*	·
COc1ccc(S(=O)(=O)/N=C2\C=C(Nc3ccc(O)cc3)C(=O)c3ccccc32)cc1	95.6*	·	·	96.3*	·
Cc1ccc([N+](=O)[O-])cc1S(=O)(=O)Nc1cccc(S(=O)(=O)NC2=NCCC2)c1	·	·	·	-17.3	·
COc1ccc(NC(=O)CSc2nnc(-c3cc(C)[nH]n3)n2N)cc1	-5.3	·	·	-9.7	·
SMILES	HSP90 inh	PPC-1+TRAIL kill	FLuc inhib CS	TRAIL sens C8	FLuc stim CS
O=c1c2ccccc2nc(N/N=C/c2ccc(O)cc2)n1O	-0.1	1.8	93.8*	61.8*	0.1
O=C(Cn1ncc(Cl)c(Cl)c1=O)Nc1ccc2c(c1)OCO2	·	·	·	94.3*	·
Cc1ccc(S(=O)(=O)c2c(N)n(CCCN(C)C)c3nc4ccccc4nc23)cc1	0.3	3.7	·	6.7	·
CC(C)N(C(=O)CSc1nnc(Cn2nnc3ccccc32)n1C)C(C)C	-5.2	3.1	-2.2	-2.4	1
OCCCNc1ncnc2c1cnn2-c1ccc(Cl)cc1	16.5*	·	·	30.1	·
Cc1c(C(=O)O/N=C(\N)c2ccccn2)cccc1[N+](=O)[O-]	8.0	47.8	·	74.9*	·
COc1ccc(-n2ncc3c(NCC4CCCO4)ncnc32)cc1 (stereo not drawn)	8.8	35.9	37.9	31.0	0.6
COc1ccc(N2CC(C(=O)N[C@@H](CC(C)C)C(=O)NC3CCCC3)CC2=O)cc1 (stereo partly drawn)	0.1	·	·	-12.7	·
C=C1C(=O)C23CCC4C(C)(C(=O)OC)CCCC4(C)C2CCC1(O)C3 (stereo not drawn)	·	·	·	89.3*	·
COc1ccc(-c2cc(C(=O)N3CCOCC3)c3ccccc3n2)cc1OC	·	·	·	-3.4	·
Cc1ccn2cc(-c3cccc(NC(=O)c4ccccc4)c3)nc2c1	1.1	36.8	49.8	36.8	0.5
Cc1ccc(S(=O)(=O)N2CCCCC2)cc1NC(=O)Cn1ncc(Cl)c(Cl)c1=O	·	·	·	96.5*	·

Source: PubChem
